Assay results: ChEMBL document CHEMBL4371098, “C-Phycocyanin from Spirulina Inhibits α-Synuclein and Amyloid-β Fibril Formation but Not Amorphous Aggregation” (J Nat Prod, 2019)
The source made the active and inactive calls. The calls are words filed in the database; no cut-off is given here.

Key:
[1] = system: Alpha-synuclein (Homo sapiens), P37840 [A53T]; test: Induction of conformational changes in human alpha-synuclein A53T mutant expressed in Escherichia coli BL21(DE3) assessed as ion population arrival time distribution at 2 uM after 20 hrs by ion mobility-mass spectrometry analysis (reference value: 5.23 milliseconds)
[2] = Self fibrillation of the compound in pH 7.4 ammonium acetate buffer after 100 hrs by ThT fluorescence assay
In short: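 C-PC alone incubated in 500 mM ammonium acetate pH 7.4 at 37 °C with ThT; fluorescence at 440/490 nm tracked over time.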

[3] = system: Alpha-synuclein (Homo sapiens), P37840 [A53T]; test: Inhibition of fibril formation of human alpha-synuclein A53T mutant expressed in Escherichia coli BL21(DE3) after 100 hrs by ThT fluorescence assay
In short: (§1)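 αS (10 μM) incubated 100 h at 37 °C in 500 mM ammonium acetate pH 7.4 with C-PC at αS:C-PC 2:1 to 200:1; ThT read at 440/490 nm; inhibition = end-point (100 h) ThT fluorescence with C-PC as percentage of αS alone; n = 3, mean ± SEM.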

[4] = system: Alpha-synuclein (Homo sapiens), P37840 [A53T]; test: Inhibition of fibril formation of human alpha-synuclein A53T mutant expressed in Escherichia coli BL21(DE3) at protein to compound molar ratio of 200:1 after 100 hrs by ThT fluorescence assay relative to control; conditions: concentration not given here; in short: as §1
[5] = system: Alpha-synuclein (Homo sapiens), P37840 [A53T]; test: Inhibition of preformed fibrils of human alpha-synuclein A53T mutant expressed in Escherichia coli BL21(DE3) at 5 uM treated after 60 hrs during fibril elongation phase by ThT fluorescence assay
In short: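 ThT-monitored αS (10 μM) aggregation at 37 °C in 500 mM ammonium acetate pH 7.4; C-PC (5 μM) added at 60 h during elongation, and fluorescence (440/490 nm) followed afterwards; n = 3.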

[6] = system: Alpha-synuclein (Homo sapiens), P37840 [A53T]; test: Inhibition of fibril formation of human alpha-synuclein A53T mutant expressed in Escherichia coli BL21(DE3) assessed as reduction in mature fibrils formation at 2 uM after 100 hrs by uranyl acetate staining based transmission electron microscopic method
In short: (§2)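 End-point samples from ThT aggregation assays (αS or Aβ 10 μM, C-PC 2 μM; αS 100 h, Aβ40 25 h, Aβ42 2 h) adsorbed on carbon-coated grids, negatively stained with 2% (w/v) uranyl acetate, imaged by TEM.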

[7] = biological target: Amyloid-beta precursor protein (Homo sapiens) (UniProt P05067); test: Inhibition of amyloid beta (1 to 40) (unknown origin) fibril formation at 2 uM after 25 hrs by uranyl acetate staining based transmission electron microscopic method; in short: as §2
Amyloid-beta precursor protein (Homo sapiens), sequence (P05067 whole entry): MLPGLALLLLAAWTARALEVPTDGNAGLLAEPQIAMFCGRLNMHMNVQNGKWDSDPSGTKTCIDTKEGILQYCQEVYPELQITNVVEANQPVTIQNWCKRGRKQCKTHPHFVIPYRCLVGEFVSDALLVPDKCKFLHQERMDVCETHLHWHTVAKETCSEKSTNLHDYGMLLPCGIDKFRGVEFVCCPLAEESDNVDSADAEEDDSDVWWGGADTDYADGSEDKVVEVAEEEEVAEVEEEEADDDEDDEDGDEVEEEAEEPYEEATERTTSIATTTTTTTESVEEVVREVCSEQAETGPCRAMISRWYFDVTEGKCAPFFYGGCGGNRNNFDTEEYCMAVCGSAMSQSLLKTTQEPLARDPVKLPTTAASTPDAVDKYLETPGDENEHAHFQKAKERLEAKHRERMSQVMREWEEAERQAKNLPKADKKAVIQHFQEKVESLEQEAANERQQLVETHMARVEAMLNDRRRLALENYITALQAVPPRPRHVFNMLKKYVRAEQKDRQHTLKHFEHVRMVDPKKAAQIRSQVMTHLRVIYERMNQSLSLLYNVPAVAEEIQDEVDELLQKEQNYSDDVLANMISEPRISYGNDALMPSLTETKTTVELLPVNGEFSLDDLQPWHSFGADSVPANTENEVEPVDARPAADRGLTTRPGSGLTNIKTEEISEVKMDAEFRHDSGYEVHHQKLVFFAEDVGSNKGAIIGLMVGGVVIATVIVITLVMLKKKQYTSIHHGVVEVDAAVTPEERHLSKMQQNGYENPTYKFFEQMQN

[8] = biological target: Amyloid-beta precursor protein (Homo sapiens) (UniProt P05067); test: Inhibition of amyloid beta (1 to 42) (unknown origin) fibril formation at 2 uM after 2 hrs by uranyl acetate staining based transmission electron microscopic method; in short: as §2
[9] = biological target: Amyloid-beta precursor protein (Homo sapiens) (UniProt P05067); test: Inhibition of amyloid beta (1 to 40) (unknown origin) fibril formation at protein to compound ratio of 5:1 after 100 hrs by ThT fluorescence assay
In short: (§3)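 Aβ40 or Aβ42 (10 μM; NaOH-pretreated stock for monomerization) incubated with C-PC at 5:1 Aβ:C-PC in 500 mM ammonium acetate pH 7.4, 37 °C, sealed plates, up to 100 h; ThT fluorescence 440/490 nm; triplicate, mean ± SEM.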

[10] = biological target: Amyloid-beta precursor protein (Homo sapiens) (UniProt P05067); test: Inhibition of amyloid beta (1 to 42) (unknown origin) fibril formation at protein to compound ratio of 5:1 after 100 hrs by ThT fluorescence assay; in short: as §3
Saccharomyces cerevisiae = test: Inhibition of heat-induced amorphous aggregation of yeast ADH at 2.5 uM measured over 2 hrs by light scattering assay
In short: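 ADH (5 μM) aggregation induced with 20 mM DTT and 2 mM EDTA (final) at 42 °C; light scattering followed as absorbance at 340 nm over 2 h, with or without C-PC (2.5 μM); triplicate, mean ± SEM.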

Catalase (Bos taurus) = biological target: T1, Catalase (Bos taurus) (UniProt P00432); test: Inhibition of heat-induced amorphous aggregation of bovine liver catalase at 2.5 uM measured over 2 hrs by light scattering assay
T1 sequence (whole entry): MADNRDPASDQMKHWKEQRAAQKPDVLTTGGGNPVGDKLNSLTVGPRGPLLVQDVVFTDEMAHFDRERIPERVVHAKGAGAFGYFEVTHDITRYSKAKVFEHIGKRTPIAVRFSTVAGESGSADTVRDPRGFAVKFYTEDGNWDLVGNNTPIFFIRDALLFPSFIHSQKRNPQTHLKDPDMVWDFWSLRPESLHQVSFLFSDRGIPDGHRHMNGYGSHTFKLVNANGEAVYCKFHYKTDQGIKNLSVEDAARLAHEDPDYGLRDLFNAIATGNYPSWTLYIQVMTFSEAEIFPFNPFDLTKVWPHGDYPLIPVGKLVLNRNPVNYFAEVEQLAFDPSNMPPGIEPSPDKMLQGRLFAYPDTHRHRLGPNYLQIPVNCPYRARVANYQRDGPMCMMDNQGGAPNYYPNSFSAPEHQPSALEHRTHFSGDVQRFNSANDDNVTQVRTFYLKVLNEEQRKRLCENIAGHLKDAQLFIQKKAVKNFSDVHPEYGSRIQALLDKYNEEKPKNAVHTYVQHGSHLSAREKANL
In short: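 Catalase (5 μM) aggregated by heating at 55 °C; absorbance (light scattering) at 340 nm tracked for 2 h with or without C-PC (2.5 μM); triplicate, mean ± SEM.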

[11] = system: Alpha-synuclein (Homo sapiens), P37840 [A53T]; test: Binding affinity to human 15N-labeled alpha-synuclein A53T mutant expressed in Escherichia coli BL21(DE3) assessed as chemical perturbation at H50 at 7.5 uM by 2D 1H-15N HSQC NMR analysis
In short: (§4)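 Uniformly 15N-labelled monomeric αS (grown in M9 medium with [15N]NH4Cl, IPTG-induced) titrated with C-PC; 1H–15N HSQC spectra in 10 mM Na2HPO4, 100 mM NaCl, pH 7.4; amide chemical shift changes and signal-to-noise monitored using prior resonance assignments.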

[12] = system: Alpha-synuclein (Homo sapiens), P37840 [A53T]; test: Binding affinity to human 15N-labeled alpha-synuclein A53T mutant expressed in Escherichia coli BL21(DE3) assessed as reduction in signal to noise ratio at 7.5 uM by 2D 1H-15N HSQC NMR analysis; in short: as §4
[13] = system: Alpha-synuclein (Homo sapiens), P37840 [A53T]; test: Binding affinity to human alpha-synuclein A53T mutant expressed in Escherichia coli BL21(DE3) assessed as compound-protein stable complex formation at 2 uM after 20 hrs by native mass spectrometry analysis
In short: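 αS (10 μM) incubated with C-PC (2 μM) at 40 °C for 20 h, then analysed by native nanoelectrospray MS for αS–C-PC complex peaks versus monomer/dimer and C-PC oligomer species.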

[14] = system: Alpha-synuclein (Homo sapiens), P37840 [A53T]; test: Binding affinity to human alpha-synuclein A53T mutant expressed in Escherichia coli BL21(DE3) assessed as compound-protein stable complex formation at 2 uM after 20 hrs by size-exclusion chromatographic method

In the case of `C/C=C1/C(=C\c2[nH]c(/C=C3N=C(/C=C4/NC(=O)C(CC)=C4C)C(C)=C/3CCC(=O)O)c(CCC(=O)O)c2C)NC(=O)C1C` (stereo unspecified), the TIME [1] is reported as 1.4e-06 h, the Activity [2] is reported as “inactive” and the inhibition [3] is reported as “Dose-dependent effect”. For the same molecule, the inhibition [4] was 50%, the inhibition [5] was “Active” and the inhibition [6] was “Active”. For the same molecule, the inhibition [7] was “Active”, the inhibition [8] was “Active” and the inhibition [9] was “Active”. For the same molecule, the inhibition [10] was “Active”, the inhibition (Saccharomyces cerevisiae) was “inactive” and the inhibition (Catalase (Bos taurus)) was “inactive”. The Activity [11] was “Active”, the Activity [12] was “Active” and the Activity [13] was “inactive”. The Activity [14] was “inactive”.
